Screening results from PubChem BioAssay.
PG9 binder: small molecules binding HIV-1 gp120 antibody PG9; TR-FRET gp120-PG9 antibody binding; inhibition, % at 6.7 µM; 0.43% of 360,000 active; AID 624416; in the data active = inhibition above about 8.5%
NR2E3 ag-1: activates human photoreceptor nuclear receptor NR2E3; 0.12% of 320,000 active; inhibition of corepressor binding, % at 4.78 µM; GST-NR2E3/biotin-RetCOR TR-FRET, 1536-well;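 active = percent inhibition above the cutoff of mean plus 3 SD of all tested compounds, set per screening campaign, cut at about 20% in these data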;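 also: 0% = DMSO wells and 100% = biotin wells as full block of FRET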
Target sequence (Q9Y5X4 whole entry, looked up): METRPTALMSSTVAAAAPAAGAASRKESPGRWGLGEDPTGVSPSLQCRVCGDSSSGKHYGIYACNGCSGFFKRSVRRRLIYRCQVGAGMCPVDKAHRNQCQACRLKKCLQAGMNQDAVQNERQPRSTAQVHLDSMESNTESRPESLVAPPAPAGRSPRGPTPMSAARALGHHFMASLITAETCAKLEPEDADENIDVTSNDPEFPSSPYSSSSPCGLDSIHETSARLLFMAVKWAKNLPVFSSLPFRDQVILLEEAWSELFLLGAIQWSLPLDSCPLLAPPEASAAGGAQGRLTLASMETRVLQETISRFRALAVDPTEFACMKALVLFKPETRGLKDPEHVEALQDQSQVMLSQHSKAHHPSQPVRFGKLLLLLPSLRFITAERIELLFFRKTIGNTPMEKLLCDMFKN
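Format: 1536-well format; test system: GST-NR2E3 and biotin-RetCOR proteins; read-out basis: percent inhibition of TR-FRET ratio; timing: 5 h incubation at 4 °C; detection: time-resolved FRET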
NR2E3 ag-2: human photoreceptor-specific nuclear receptor agonism | Q9Y5X4 | CHO-S Gal4-NCOR/VP16-NR2E3 two-hybrid, luciferase | inhibition of corepressor binding, % at 3.98 µM | 0.35% of 360,000 active | AID 602229;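 active = inhibition above the mean of all tested compounds plus 3 SD, cut at about 70% in these data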;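 also: 0% = DMSO with NR2E3 transfected cells and 100% = cells lacking NR2E3 construct; higher means lower luciferase signal from less NR2E3 corepressor binding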
GalR3 antagonist: antagonists of human GalR3. HEK293 GalR3-CNG cAMP membrane potential fluorescence; galR3 body fused to GalR1 C-terminus. O60755. inhibition, % at 3 µM. 0.44% of 360,000 active;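 active = inhibition above the screen-wide average plus 3 SD, cut at about 13% in these data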;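 also: forskolin and galanin both at EC90 stimulate the cells; cAMP rise reported by CNG channel membrane potential dye signal; 0% = forskolin plus galanin with DMSO and 100% = forskolin alone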
Target sequence (O60755 1-299 limits assumed): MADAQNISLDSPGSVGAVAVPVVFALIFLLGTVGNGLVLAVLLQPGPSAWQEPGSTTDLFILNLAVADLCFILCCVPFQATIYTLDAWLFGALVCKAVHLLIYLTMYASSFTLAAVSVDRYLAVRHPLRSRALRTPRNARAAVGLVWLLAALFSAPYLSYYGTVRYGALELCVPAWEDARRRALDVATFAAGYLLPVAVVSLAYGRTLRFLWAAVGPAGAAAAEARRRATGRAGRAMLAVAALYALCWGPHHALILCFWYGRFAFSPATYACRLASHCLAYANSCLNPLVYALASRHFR
NR1D1 modulator: modulates human Rev-erb alpha binding to DNA; P20393; Rev-erbα–FITC-DNA binding, fluorescence polarization, 90 min; activity, % at 10 µM; 0.79% of 370,000 active;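 active = activity above about 14%, limit read from the data; passing the limit was not always enough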;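 also: 0% = DMSO wells with 35 nM protein and 100% = DMSO wells with 750 nM protein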
NR2E3 ag confirm: NR2E3 agonism confirmed in two-hybrid assay | 51% of 2,300 active | CHO-S mammalian two-hybrid NR2E3-NCOR, luciferase luminescence | shares compounds with NR2E3 ag-2 | inhibition, % at 3.98 µM;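 active = average inhibition above a cutoff equal to the mean inhibition of all tested compounds plus one SD, cut at about 70% in these data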;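 also: 0% = DMSO in NR2E3 cells and 100% = DMSO in cells lacking NR2E3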
VP16 counter: reduces GAL4-VP16 reporter signal in NR2E3 counterscreen; CHO-S GAL4-VP16 luciferase reporter, luminescence; 29% of 2,300 active; inhibition, % at 3.98 µM; AID 624379; shares compounds with NR2E3 ag-2;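 active = mean inhibition above a cutoff equal to the average over all tested compounds plus one standard deviation, cut at about 70% in these data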;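 also: luciferase from a UAS reporter driven by GAL4-VP16 transactivation; 0% = DMSO with VP16-transfected cells and 100% = DMSO with cells lacking VP16; higher means less reporter light so more repression of VP16 activity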
GalR3 antag conf: confirmation of human galanin receptor 3 antagonists | shares compounds with GalR3 antagonist | HEK293 GalR3 CNG cAMP biosensor, membrane potential fluorescence; galR3 fused to GalR1 carboxy tail; challenged with forskolin and galanin at EC90 | inhibition, % at 3 µM | 59% of 1,600 active;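 active = inhibition above the primary screen's cutoff, the mean inhibition of all screened compounds plus 3 SD, cut at about 13% in these data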;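 also: 0% = forskolin plus galanin and 100% = forskolin alone with DMSO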
CNG parental: counter-screen for GalR3 antagonists: nonspecific agonists in parental HEK-CNG cells; shares compounds with GalR3 antagonist; HEK293-CNG parental cells, cAMP membrane potential fluorescence; normalised: DMSO wells 0%, forskolin wells 100%; activation, % at 3 µM; 10% of 1,600 active; AID 652268; in the data active = activation above about 1.3%
The depositor's hits bear a star; . = no result given. Sampled rows, rich in hits. Any-hit rate of the full collection: about 1.8%.

SMILES	PG9 binder	NR2E3 ag-1	NR2E3 ag-2	GalR3 antagonist	NR1D1 modulator	NR2E3 ag confirm	VP16 counter	GalR3 antag conf	CNG parental
Cc1csc2ncnc(NC3CCN(Cc4ccccc4)CC3)c12	-0.8	2.5	80.7*	95.6*	-3.4	94.8*	85.5*	107.6*	0.5
Cc1c(C(=O)N2CCc3ccccc32)cnn1C	0.7	1.2	-9.4	.	5.9	.	.	5.7	-0.1
O=C(Cc1ccc(Cl)cc1Cl)Nc1ccncc1Cl	-2.8	0.6	98.0*	45.0*	-0.2	87.1*	78.2*	66.6*	0.8
CCc1c(C)nc2ncnn2c1NCCc1ccc(OC)cc1	-1.5	-0.7	84.2*	14.5*	1.2	89.2*	65.6	59.0*	0.2
Cc1ccc(SCCNC(=S)Nc2cc(C)cc(C)c2)cc1	-1.5	-0.3	55.0	-0.9	3.0	18.9	29.0	.	.
CC(=O)Nc1ccc(OCc2cccc3ccccc23)cc1	-2.3	1.0	48.5	-2.2	4.2	46.5	44.3	.	.
COc1ccc(CNC(=O)c2cccc3c(-c4cnn(C)c4)coc23)cc1OC	-0.2	.	62.9	-8.0	11.4	41.1	34.2	.	.
CN(C)S(=O)(=O)N1CCC(Oc2cccc(C(=O)NC3CCCCCC3)c2)CC1	-2.4	-2.8	90.9*	28.9*	-0.3	60.4	53.7	99.9*	-0.3
O=C(CSc1nnc(Cn2nnc3ccccc32)o1)N(Cc1ccc(F)cc1)c1ccccc1	2.0	-2.6	78.6*	92.5*	-1.0	88.4*	73.7*	114.2*	0.1
Cn1nccc1C(=O)NC1CCCc2c1cnn2-c1ccc(C(C)(C)C)cc1 (centres undefined)	0.3	-0.4	106.0*	108.9*	-4.3	95.1*	83.6*	122.4*	-0.2
O=C(Nc1ccc(N2CCN(C(=O)c3ccco3)CC2)cc1)c1ccc2c(c1)OCO2	-0.9	0.1	52.4	-4.9	-0.3	19.6	16.2	.	.
CCCCn1c(=O)[nH]c2nc3cc(N)ccc3nc2c1=O	-10.6	-4.5	-28.4	-2.2	14.3	.	.	.	.
COc1ccc(CC2(CO)CCN(CC3=Cc4cc(Cl)ccc4OC3)CC2)cc1	-0.1	0.2	69.2	69.6*	-0.4	96.0*	73.8*	75.7*	2.2*
COCCn1c(C)cc(C(=O)CSc2nnnn2C2CCCC2)c1C	0.0	0.6	55.9	0.2	-1.2	22.1	-54.1	.	.
Cc1ccc(OCC(=O)Nc2ccc3c(c2)OCCO3)cc1C	0.3	0.0	50.0	3.2	2.8	23.5	12.5	.	.
CCN(CC)c1ccc(C(=C2C=CC(=[N+](CC)CC)C=C2)c2ccccc2)cc1	-23.4	.	101.1*	33.5*	-6.7	99.2*	98.4*	64.1*	1.4*
NC(=O)c1ccccc1OCC(=O)N1CCC(Cc2ccccc2)CC1	2.1	1.6	77.0*	20.6*	-3.4	91.6*	73.7*	14.6*	0.0
Cc1sc2ncnc(NCC(O)c3ccccc3)c2c1C (centres undefined)	1.1	1.8	75.2*	38.3*	-7.3	70.8*	50.6	25.2*	0.9
CC(=O)[C@H]1CCC2C3C[C@H](C)C4=CC(=O)CC[C@]4(C)C3[C@@H](O)C[C@@]21C (some centres undefined)	.	.	.	.	-1.9	.	.	.	.
O=C(NCCNc1ccnc2cc(Cl)ccc12)c1ccccc1F	0.1	-0.2	64.5	-3.9	-4.5	53.5	57.0	.	.
C[C@@H]1[C@@H](O)C[C@@]2(C[C@H](O)c3ccccc3O2)O[C@H]1c1ccccc1	.	.	.	.	6.0	.	.	.	.
Nc1cc(S(=O)(=O)N2CCCCC2)ccc1N1CCOCC1	-1.1	-0.1	11.5	2.6	-4.6	.	.	.	.
c1ccc(CC2CCN(c3ncnc4sccc34)CC2)cc1	-0.2	.	80.2*	70.1*	0.4	97.2*	82.6*	87.8*	0.6
Cc1sc2ncnc(NCc3cccs3)c2c1C	0.4	2.9	78.4*	54.7*	-2.5	96.1*	80.7*	58.0*	0.0
COc1ccc(CC(=O)Nc2ccncc2Cl)cc1	0.1	-1.8	92.4*	63.1*	-3.9	87.4*	70.7*	48.6*	-0.4
SMILES	PG9 binder	NR2E3 ag-1	NR2E3 ag-2	GalR3 antagonist	NR1D1 modulator	NR2E3 ag confirm	VP16 counter	GalR3 antag conf	CNG parental
COc1ccc2c(C)cc(SCC(=O)N3CCOCC3)nc2c1	1.2	2.5	-5.4	-3.4	5.2	.	.	.	.
COc1cc(OC)cc(C(=O)Nc2ccc(S(=O)(=O)Nc3cnc4ccccc4n3)cc2)c1	-1.3	-0.1	-22.7	-1.6	-4.9	.	.	.	.
O=C(N[C@@H](Cc1cccnc1)C(=O)N1CCC[C@H]1C(=O)NCCc1ccccc1Cl)C1CCCC1	3.4	.	.	-0.2	-0.8	.	.	.	.
COc1ccc(NS(=O)(=O)c2ccc(-c3coc(C)n3)cc2)cc1OC	-2.9	2.5	108.4*	85.4*	-3.8	98.9*	87.1*	100.1*	0.0
CCCCOc1ncnc2c1[nH]c1ccc(F)cc12	-1.9	-1.7	75.1*	29.1*	1.6	96.8*	72.8*	46.3*	0.3
C=CCC1(CC=C)CCCN1C(=O)c1cc(COc2ccc(C)nc2)on1	2.2	0.3	98.9*	99.1*	-1.2	97.1*	79.7*	102.8*	-0.2
Nc1nonc1C(=O)NCCNCc1cc(Br)ccc1OCc1ccc(F)cc1	3.5	2.9	57.8	-7.7	0.3	62.8	59.4	.	.
Cc1ccc(CNC[C@@]23CO[C@H](c4ccc(Cl)cc4)N2[C@@H](c2ccc(Cl)cc2)SC3)o1	.	.	.	.	4.7	.	.	.	.
CCn1cc(CN(C)S(=O)(=O)c2ccc3ccccc3c2)c(C)n1	1.2	1.5	66.2	71.1*	0.6	87.8*	70.8*	102.8*	-0.2
CCCCNC(=O)C[C@H]1C[C@@]2(C(=O)OC)C(=C[C@H](C(C)(C)C)O[C@@H]2C)N(Cc2ccco2)C1=O	.	.	.	.	-1.1	.	.	.	.
CC(=O)N1c2ccc(S(=O)(=O)N3CCC(C(=O)Nc4cccc(C)n4)CC3)cc2CC1C (centres undefined)	-2.0	-3.8	49.7	51.4*	-2.1	17.9	5.5	93.7*	-0.5
CCOC(=O)[C@]12CCCCC/C=C\1N(CCc1ccc(Cl)cc1)C(=O)[C@H]2CC(=O)NCCCN1CCCC1=O	.	.	.	.	4.8	.	.	.	.
